Results gathered from unrelated publications.
Protocols differ between the studies behind these lines.
Target: Myotonin-protein kinase (DMPK, Homo sapiens, UniProt Q09013)
One construct used (Q09013 1-629): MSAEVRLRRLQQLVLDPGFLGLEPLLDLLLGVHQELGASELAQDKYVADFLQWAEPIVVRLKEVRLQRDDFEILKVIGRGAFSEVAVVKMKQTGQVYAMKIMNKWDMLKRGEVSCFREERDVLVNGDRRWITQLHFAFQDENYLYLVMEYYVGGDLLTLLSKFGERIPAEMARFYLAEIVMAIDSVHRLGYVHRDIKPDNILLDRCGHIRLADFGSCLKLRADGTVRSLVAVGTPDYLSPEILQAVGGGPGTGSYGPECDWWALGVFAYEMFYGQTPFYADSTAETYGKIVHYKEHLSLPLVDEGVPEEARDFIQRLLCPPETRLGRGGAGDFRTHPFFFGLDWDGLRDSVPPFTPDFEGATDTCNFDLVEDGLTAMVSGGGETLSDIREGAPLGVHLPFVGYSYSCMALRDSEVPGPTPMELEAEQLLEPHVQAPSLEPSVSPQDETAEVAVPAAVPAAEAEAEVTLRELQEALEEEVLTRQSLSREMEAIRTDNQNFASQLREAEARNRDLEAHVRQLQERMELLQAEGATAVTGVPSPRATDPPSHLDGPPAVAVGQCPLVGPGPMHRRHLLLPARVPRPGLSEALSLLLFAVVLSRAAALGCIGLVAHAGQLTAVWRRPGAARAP

The remaining binding of O=C(c1ccc(Nc2ncc(Cl)c(-c3cc4ccccc4s3)n2)cc1)N1CCC(N2CCCC2)CC1 is reported as 75% (binding, competition with immobilised ligand; 1 µM).
The remaining binding of C[C@@H](c1ccc(-n2cnc3c(N)ncnc32)cc1)N1CCc2nn(C)c(Cc3ccccc3)c2C1=O is reported as 86% (binding, competition with immobilised ligand; 0.1 µM).
With O=C(NCCCC1CCCCC1)c1ccc(CNC(=O)c2cnn(-c3ccccc3)c2C(F)(F)F)cc1 the remaining binding was 83% (cell-free assay, competition with immobilised ligand; 0.1 µM).
The remaining binding of c1cncc(-c2cccc(Nc3nccc(NC4CCCCC4)n3)c2)c1 is reported as 100% (binding, competition with immobilised ligand; 10 µM).
C[C@@H]1CCN(c2nccc(-c3cnn4ncccc34)n2)C1 gave a remaining binding of 90% (binding; 1 µM).
With O=C(NCC1CCOCC1)c1n[nH]cc1NC(=O)c1c(F)cccc1F the remaining binding was 38% (binding, competition with immobilised ligand; 1 µM).
For COc1cccc(CNC(=O)c2nc3scc(COCc4ccc(C(=O)O)cc4)c3c(=O)[nH]2)c1, the remaining binding was 85.4% (cell-free assay, competition with immobilised ligand; 1 µM).
With C=CC(=O)N1CCC(C(=O)NCC(=O)N2CCN(c3nc(-c4cnc(N)nc4C(F)F)nc(N4CCOCC4)n3)CC2)CC1 the remaining binding was 87% (binding, competition with immobilised ligand; 1 µM).
With CN(C)c1ncc(F)c(-c2cnn3ncccc23)n1 the remaining binding was 100% (binding; 1 µM).
The remaining binding of O=C(c1ccc(Nc2ncc(Cl)c(-c3ccc(Cl)s3)n2)cc1)N1CCC(N2CCCC2)CC1 is reported as 100% (binding, competition with immobilised ligand; 1 µM).
For CCN1CCN(Cc2ccc(C(=O)Nc3ccc(C)c(Oc4ccc5c(c4)CC(=O)N5)c3)cc2C(F)(F)F)CC1, the remaining binding was 88% (binding, competition with immobilised ligand; 1 µM).
The remaining binding of Nc1cnc(N2CCc3cc(S(=O)(=O)Nc4c(F)cc(Cl)cc4F)cc(N4CCCC4=O)c32)nc1 is reported as 100% (cell-free assay, competition with immobilised ligand; 1 µM).
With CC1CCCN1c1nccc(-c2cnn3ncccc23)n1 (stereo not shown) the remaining binding was 94% (binding; 1 µM).
COc1cnc(Nc2cccc(S(N)(=O)=O)c2)nc1N1CCN(c2ccccc2)C(=O)C1 has a remaining binding of 100% (binding, competition with immobilised ligand; 1 µM).
With c1cnn2ncc(-c3ccnc(N4CCC45COC5)n3)c2c1 the remaining binding was 98% (binding; 1 µM).
With CCS(=O)(=O)c1cc2cc(C[C@@](O)(CC(C)(C)c3ccc(F)cc3C(N)=O)C(F)(F)F)[nH]c2cn1 the remaining binding was 85% (cell-free assay, competition with immobilised ligand; 1 µM).
For CN(CCCC(F)(F)F)c1nccc(-c2cnn3ncccc23)n1, the remaining binding was 80% (binding; 1 µM).
With O=C(NCCCN1CCOCC1)c1ccc(Nc2nccc(-c3cc4ccccc4s3)n2)cc1 the remaining binding was 100% (binding, competition with immobilised ligand; 1 µM).
The remaining binding of C[C@H](NC(=O)c1cnc2n1[C@](C)(Cc1ccc(C#N)cc1)C(=O)N2c1cc(Cl)c(F)c(Cl)c1)C(=O)NC1(c2ccccn2)CC1 is reported as 67% (cell-free assay, competition with immobilised ligand; 1 µM).
With N[C@@H]1CCN(c2nccc(-c3cnn4ncccc34)n2)C1 the remaining binding was 94% (binding; 1 µM).
CNC(=O)c1ccc(Nc2ncc(C(F)(F)F)c(NCc3nccnc3N(C)S(C)(=O)=O)n2)cc1 gave a remaining binding of 16% (cell-free assay, competition with immobilised ligand; 0.1 µM).
Cc1cnn2ncc(-c3ccnc(N(C)C)n3)c2c1 has a remaining binding of 100% (binding; 1 µM).
